# Screening data deposited in PubChem by several laboratories.
# An excerpt weighted towards active compounds, which were near 2.2% of everything screened.
# VIM-2 inhibitor – VIM-2 metallo-beta-lactamase inhibitors, primary screen, biochemical, epi-absorbance readout, Pseudomonas aeruginosa enzyme; purified VIM-2, nitrocefin hydrolysis, epi-absorbance fluorescence; inhibition, % at 5.6 µM; 290,000 compounds, 0.89% hits;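 active = inhibition above the mean of all tested compounds plus 3 SD, cutoff set per screening run, cut at about 7.5% in these data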;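 also: red hydrolysis product quenches plate fluorescence so inhibitors raise well fluorescence; 0% = enzyme with DMSO and 100% = DMSO without enzyme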
# IMP-1 inh – IMP-1 metallo-beta-lactamase inhibitors, primary screen, biochemical, epi-absorbance readout, Pseudomonas aeruginosa enzyme; purified IMP-1, nitrocefin hydrolysis, epi-absorbance fluorescence; inhibition, % at 5.6 µM; metallo-beta-lactamase IMP-1 (Pseudomonas aeruginosa); 290,000 compounds, 0.45% hits;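 active = inhibition above the mean plus 3 SD of all compounds in the same screening run, cut at about 4.5% in these data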;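 also: 0% = IMP-1 with DMSO and 100% = DMSO wells lacking enzyme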
#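 System – purified recombinant IMP-1 beta-lactamase · Input – IMP-1 dispensed at 0.2 nM · Timing – 15 min preincubation plus 25 min reaction at 25 °C · Signal – Epi-absorbance fluorescence, 480 nm excitation, 530 nm emission · Measure – percent IMP-1 inhibition derived from blank-referenced optical density · Controls – Enzyme-plus-DMSO low control, enzyme-free DMSO high control · Replication – singlicate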
# PABP1 MLLE inh – inhibitors of PABP1 MLLE–PAM2 peptide binding, primary screen, biochemical, fluorescence polarization, FITC-PAM2, GST-MLLE; 360,000 compounds, 0.36% hits; inhibition, % at 20 µM; Polyadenylate-binding protein 1 (Homo sapiens), P11940; in the data active = inhibition above about 35%, passing the limit was not always enough;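 also: plate controls were DMSO wells with GST-MLLE for no effect and wells lacking GST-MLLE protein for full effect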
# eIF4H inh – human eIF4H binding inhibitors, primary screen, translation initiation inhibitor project, biochemical, uHTS, fluorescence polarization; Eukaryotic translation initiation factor 4H (Homo sapiens), Q15056; eIF4H fluorescence polarization binding assay; inhibition, % at 35 µM; 290,000 compounds, 0.94% hits; AID 2012, 2009;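 also: calls also rest on retests at 20 µM and on dose response follow-up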
# PABP FP inh – PABP poly(A) RNA binding inhibitors, primary screen, biochemical, fluorescence polarization, uHTS. calls only at 35 µM. 290,000 compounds, 1% hits. AID 2014, 2009;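 also: calls also rest on retests at 20 µM and on dose response follow-up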
# Numbers without * were called inactive; i = inactive; u = inconclusive; x = no result shown; + = active, no number. Unless noted, no rule for the calls is given here.
SMILES,VIM-2 inhibitor,IMP-1 inh,PABP1 MLLE inh,eIF4H inh,PABP FP inh
CC(=O)Nc1ccc(SC[C@H](C)CN2CC[C@H](C(C)(C)C)CCC2=O)cc1,x,x,46.1*,x,x
CCc1ccc(OC2=NS(=O)(=O)c3ccccc32)cc1,-2.7,-2.8,11.4,-2.0,i
COCCNC(=O)/C(C#N)=C/c1c(N2CC(C)OC(C)C2)nc2ccccn2c1=O (stereo unspecified),1.3,-1.2,4.8,1.7,i
c1ccc2nc3[nH]cnc3nc2c1,-3.5,-4.7,48.8*,2.9,i
CCOc1ccc2c(c1)-c1c(ssc1=S)C(C)(C)N2C(=O)CSC1=NCCS1,-0.5,-3.4,45.5*,1.1,i
CN(C)c1nc(/C=C(\C#N)C(N)=O)c(Cl)n1-c1ccc(F)cc1,-1.0,-1.9,2.7,11.1,i
CCOc1ccc(Nc2nc(N3CCOCC3)nc(N3CCOCC3)n2)cc1,-3.0,-5.3,-7.8,1.4,i
O=c1oc2c(O)c(O)cc3c(=O)oc4c(O)c(O)cc1c4c23,-0.2,6.1*,8.0,101.5,i
O=C(Nc1ccc(N2CCOCC2)c(S(=O)(=O)Nc2ccc(Cl)cc2)c1)c1cnccn1,-3.0,-2.0,40.4*,-4.4,i
COCCn1c(C)cc(C(=O)CSc2nc3ccccc3c(=O)n2Cc2ccco2)c1C,0.0,-3.9,-24.8,26.0,i
Oc1cc(NCCc2cccnc2)cc2cccnc12,x,x,50.0*,x,x
CNCc1ccccc1Sc1ccc(O)c(O)c1,-1.7,-3.4,40.5*,36.0,i
O=C(O)c1cc(-c2ccc(Cl)c(Cl)c2)n(-c2ccccc2)n1,-0.1,-2.8,-1.1,0.1,i
O=C(NN1C(=O)C2C3C=CC(C3)C2C1=O)c1ccccc1 (stereo unspecified),-3.4,-3.5,1.3,-10.9,i
CN1NC(c2ccccc2)NN(C)C1=O,x,x,4.0,x,x
O=C(OCc1nnc(-c2ccc(Cl)cc2)o1)c1ccc(=O)n(Cc2ccccc2)n1,-6.3,4.8*,-3.4,-7.5,i
Cc1onc(-c2ccccc2Cl)c1C(=O)Nc1ncn[nH]1,-1.2,-4.0,2.6,-0.2,i
CCOC(=O)c1c2ccc(OCC(=O)N/N=C/c3ccc(C)cc3)cc2n2ccccc12,-1.4,-2.7,11.5,7.4,i
COc1ccccc1CC(NC(C)=O)C(=O)NC1CCN(C(=O)c2ccc([N+](=O)[O-])cc2)CC1 (stereo unspecified),-1.5,-0.6,-3.3,-8.2,i
c1ccc(CSc2nnc(-c3ccco3)n2Cc2ccco2)cc1,-0.2,-1.1,-19.7,-2.6,i
CC1CC(C)CN(C(=O)c2cccc(S(=O)(=O)NCc3ccccc3)c2)C1 (stereo unspecified),x,x,-0.7,x,x
Cc1cc(F)ccc1NCc1ccccc1[N+](=O)[O-],-3.6,-0.8,-6.2,-2.2,i
CCCCCCCn1c(NC(=O)CC)nc2ccccc21,-6.1,-3.4,-8.4,73.5*,+
CCN1CCN(c2ccc(NC(=O)c3ccc4c(c3)[nH]c(=O)n4Cc3ccc(F)cc3)cc2)CC1,9.2*,-1.7,-8.5,-1.7,i
CCCC(=O)NC(=S)Nc1c(C)cc(Br)cc1C,0.6,1.2,19.2,x,x
SMILES,VIM-2 inhibitor,IMP-1 inh,PABP1 MLLE inh,eIF4H inh,PABP FP inh
COc1ccc(/C=C2\Oc3cc(OCC(=O)N4CCC[C@H]4C(=O)O)ccc3C2=O)c(OC)c1,0.9,-0.9,-43.6,27.5,i
Cc1ccc(-n2nnnc2SCC(=O)Nc2sccc2C#N)cc1,-0.8,-1.2,-4.2,40.6,i
O=C(CN(CCc1ccccc1)S(=O)(=O)c1ccc(Cl)cc1)N/N=C/c1ccccc1C(=O)O,-4.8,-3.4,10.5,1.8,i
Cc1nc(N2CCN(c3ccccc3O)CC2)c2c(-c3ccccc3)csc2n1,0.8,-2.2,-9.9,100.4*,+
CC(OC(=O)c1cc(S(=O)(=O)N(C)c2ccccc2)ccc1Cl)C(=O)Nc1ccc2c(c1)OCCO2 (stereo unspecified),-1.3,-2.9,1.2,-3.4,i
CCOc1cc(-c2cc(-c3ccc(C)cc3)nc(N)c2C#N)ccc1O,-0.4,-2.6,-40.1,57.5*,+
Cc1cccc(C)c1NC(=O)CCCSc1nnc(-c2ccco2)o1,-1.2,-2.8,-23.9,x,x
Cc1c(/C(O)=C2/C(=O)C(=O)N(CCN3CCOCC3)C2c2cccs2)cnn1-c1ccccc1 (stereo unspecified),-0.3,6.1*,10.9,-5.8,i
COc1ccccc1-c1n[nH]c(=S)n1N,0.6,-2.8,-37.6,3.6,i
O=C(c1cc2cc([N+](=O)[O-])ccc2oc1=O)n1cccn1,-0.7,-0.9,0.1,98.5,+
Cc1ccc(OCC(=O)N/N=C\c2ccc(-c3cccc(C(=O)O)c3)o2)c(C)c1,-2.8,-4.6,-3.7,89.4*,i
COc1ccccc1-c1nnc(SCC(=O)NC2CCCCC2)n1C,-1.8,-2.5,-5.0,-9.7,i
CCCCOc1[nH]c2nc(-c3ccco3)n(Cc3ccco3)c(=N)c2c1C#N,-2.8,-0.6,94.6,126.6*,+
COc1cc(C(F)(F)F)c(C(=O)N(C)Cc2cc(Cl)cc(Cl)c2)cn1,-1.6,1.1,-6.2,6.4,i
O=C(NCCO)c1cccc2c1C(=O)c1ccccc1-2,7.9*,-2.1,1.5,-6.2,i
CC1=NNC(=O)C1CC(=O)N/N=C/C(C)=C/c1ccccc1 (stereo unspecified),0.4,-2.1,-3.9,72.7,+
N#Cc1ccccc1CN1C(=O)c2ccccc2S1(=O)=O,-1.2,-1.1,1.0,-9.1,i
O=C(Nc1ccc(-n2cnnn2)cc1)C(c1ccccc1)c1ccccc1,-0.2,-2.1,1.3,-9.5,+
CC(NC(=O)Cc1ccc(-c2ccccc2)cc1)c1ccccc1 (stereo unspecified),0.1,5.0*,16.7,-0.6,i
Cc1c(C(=O)O)cccc1-n1c(C)cc(C=O)c1C,-2.4,-3.9,-6.1,72.2*,i
CC(=O)c1ccc(NC(=O)C(C)OC(=O)COc2ccc(C#N)cc2)cc1 (stereo unspecified),0.2,-2.3,4.6,+,+
Cc1ncc(CO)c2c1Oc1nc(-c3ccccc3F)nc(SCC(=O)N(C)c3ccccc3)c1C2,4.3,2.5,4.3,37.3,i
CCN1CCN(c2ccc(NC(=O)c3cccc(OCc4ccccc4)c3)cc2)CC1,5.4,-2.6,0.3,-14.6,i
C=CCNC(=O)c1onc(CSc2ccc(F)c(F)c2)c1C(=O)NCC=C,x,x,-0.8,x,x
CS(=O)(=O)Nc1ccc(-c2n[nH]c(=S)n2-c2ccccc2)cc1,8.2*,-3.0,-1.8,-9.1,i
Cc1ccc(OCC(=O)Oc2cccc(C)c2C)cc1,-4.9,-5.8,9.7,-4.7,i
COCCNC(=O)CCC(=O)NNc1nc2ccccc2c2nc(-c3ccccc3)nn12,-4.7,-3.7,7.0,-1.1,i
Cc1ccccc1-c1nnc(-c2ccccc2)o1,0.1,-3.0,1.6,1.3,i
COc1ccc2c(c1)CCC1(C)CC(=O)C(Br)=C21 (stereo unspecified),x,x,7.4,x,x
C(=N\Nc1nncc2ccccc12)/c1ccccn1,0.8,6.5*,-11.9,5.0,i
